TRPC4 inh – inhibitors of mouse TRPC4 channel; Q9QUQ5; HEK293 TRPC4beta/mu-opioid, DAMGO-evoked Fluo4 calcium flux; hits give low values; B-score at 10 µM; 300,000 tested, 0.39% active; AID 2247;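 active = B-score over 3 SD under the library average, no early fluorescence shift, positive overall ratio signal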
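Assay system: Stable TRPC4beta/mu-opioid receptor HEK293 cells | Reagent: DAMGO in two steps, submaximal then maximal | Compound dosing: Single concentration per test compound | Signal: Fluo4 Ca2+ flux fluorescence | Evaluation: Per-well B score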
TRPC6 inh – mouse TRPC6 channel inhibition | Q61143 | HEK293-TRPC6, membrane potential dye, ACh-evoked depolarization; hits give low values | 310,000 tested, 1.1% active | B-score at 10 µM;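 active = B-score under library mean minus 3 SD, initial fluorescence not abnormally high, positive integrated signal ratio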;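 note: B-score derived from integrated fluorescence ratio over the kinetic read; more negative B-score means stronger inhibition of depolarization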
TRPC4 PAM – TRPC4 (mouse) allosteric potentiation | HEK293 TRPC4beta/mu-opioid, DAMGO EC20, Fluo-4 Ca2+ flux; hits give high values | B-score at 10 µM | 310,000 tested, 0.42% active;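 active = B-score of calcium response area above 5 SD of library B-scores, with initial fluorescence ratio within 5 SD of library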;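 note: B-score of integrated fluorescence ratio over time as area under calcium response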
TRPC4 agonist – activators of mouse TRPC4 channel | Q9QUQ5 | HEK293 TRPC4beta/mu-opioid, Fluo4 calcium fluorescence; hits give high values | B-score at 10 µM | 310,000 tested, 0.49% active;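 active = B-score above 5 SD of library B-scores, and initial fluorescence ratio not above library mean plus 5 SD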;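 note: positive B-score marks a calcium rise read as TRPC4 activation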
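Assay system: HEK293 stable line with TRPC4beta plus mu-opioid receptor; schedule: 45 min room-temperature Fluo4 loading, 110 s read; technique: kinetic Fluo4 calcium fluorescence; evaluation: integrated baseline-normalised fluorescence ratio, converted to per-well B score; controls: buffer (low) and maximal DAMGO (high)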
TRPC6 act – mouse TRPC6 channel activation. HEK293-TRPC6 membrane potential dye fluorescence; hits give high values. B-score at 10 µM. 310,000 tested, 0.13% active;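 active = B-score of the integrated fluorescence ratio above library mean plus 3 SD, and starting fluorescence ratio within library mean plus 5 SD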;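 note: higher score means more depolarization so channel activation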
Active calls of the source: *; i = inactive. Only some compounds are listed: those with a hit (about 2.3% of all), similar ones and a draw of the others.

SMILES	TRPC4 inh	TRPC6 inh	TRPC4 PAM	TRPC4 agonist	TRPC6 act
CCOc1ccc(NS(=O)(=O)c2ccc(NC(=S)NC(=O)CC(C)C)cc2)cc1	i	i	22*	i	i
COc1cc(C2NCCc3c2[nH]c2ccccc32)ccc1OC(C)C (stereo unspecified)	i	-6.1*	i	i	i
CCN(CCCc1ccccc1)CCCc1ccccc1	i	i	i	i	i
Cc1ccc(C(C(=O)NC(C)(C)C)N(Cc2ccco2)C(=O)CCC(=O)Nc2ccccn2)cc1 (stereo unspecified)	i	i	i	i	i
CCCCN(C(=O)Cc1coc2cc(C)c(C)cc12)c1c(N)n(Cc2ccccc2)c(=O)[nH]c1=O	i	i	i	i	i
CC1(c2ccccc2)O[C@@H]2C[C@H]3[C@@H]4CCC5=CC(=O)C=C[C@]5(C)[C@@]4(F)[C@@H](O)C[C@]3(C)[C@]2(C(=O)CO)O1 (stereo partly specified)	i	i	12*	i	i
O=c1[nH]ncc(N2CCCC2)c1Cl	i	i	i	i	i
C/C(=N\Nc1ccc(F)cc1)c1ccc(N2CCOCC2)c(F)c1	i	i	i	i	i
N#C/C(=C\c1c(N2CCN(c3ccccc3)CC2)nc2ccccn2c1=O)S(=O)(=O)c1ccccc1	i	i	i	i	i
CCC(C)NC(=S)N1CCN(C(c2ccccc2)c2ccccc2)CC1 (stereo unspecified)	i	i	i	i	i
O=C(O)CC(c1cccc2ccccc12)N1Cc2ccccc2C1=O (stereo unspecified)	i	i	34*	i	i
CCc1ccc(NC(=O)N(CCN(C)C)C(C)c2cccnc2)cc1 (stereo unspecified)	i	i	i	72*	i
CCOC(=O)C1(Cc2ccccc2)CCN(CC2CC=CCC2)CC1 (stereo unspecified)	-6*	i	i	i	i
CNC(=S)N1N=C(c2ccc(C)cc2)CC1c1cc(OC)ccc1OC (stereo unspecified)	i	i	17*	i	i
CCOC(=O)C1=C(c2ccccc2)NC(=O)NC1c1ccc(O)c(OCC)c1 (stereo unspecified)	i	i	i	i	i
Cc1csc2c(N3CCN(C(=S)Nc4ccc(C(F)(F)F)cc4)CC3)ncnc12	i	i	i	145*	i
Cc1ccc(SCCCCN2CCNCC2)cc1	i	i	13*	i	i
S=c1[nH]nc(COc2ccccc2)n1/N=C/c1c(Cl)cccc1Cl	i	i	i	i	i
CCc1nnc(NC(=O)CCC(=O)N2CCN(c3cccc(Cl)c3)CC2)s1	i	i	i	i	i
COC(=O)c1ccc(CNC(=O)COC(=O)c2ccccc2-c2ccccc2)cc1	i	i	i	i	i
Cc1cccc(S(=O)(=O)Nc2nc3ccccc3nc2OC(C)C)c1	i	i	i	i	i
COc1cccc(C(CNC(=O)C(c2ccccc2)c2ccccc2)N(C)C)c1 (stereo unspecified)	-6*	i	i	i	i
Cc1cc(C)c2nc(N3CCC(C(=O)NCC4CCCO4)CC3)sc2c1 (stereo unspecified)	i	i	i	i	i
Fc1ccc(NC(=S)NCCc2ccccn2)cc1	i	i	i	213*	i
COc1ccc(NC(=S)NCC(c2ccco2)N2CCCC2)cc1 (stereo unspecified)	i	i	i	i	i
SMILES	TRPC4 inh	TRPC6 inh	TRPC4 PAM	TRPC4 agonist	TRPC6 act
FC(F)(F)c1ccnc(N2CCN(Cc3cnc(-c4ccccc4)[nH]3)CC2)c1	-7*	i	i	i	i
COc1c2c(cc3c1C(CC(O)Cc1ccccc1)N(C)CC3)OCO2 (stereo unspecified)	i	i	i	96*	i
Cc1ccc(C)c(OCCCN2CCCC2)c1	i	i	11*	i	i
O=C(NNC(=S)NC(=O)c1ccccc1[N+](=O)[O-])c1ccccc1[N+](=O)[O-]	i	i	i	i	i
CCOc1ccc(N=CNc2ccc(OCC)cc2)cc1	i	i	15*	i	i
Cc1cc(OCC(=O)NC(C)C)cc(C)c1Br	i	i	i	i	i
N=c1c2c(-c3ccccc3)c(-c3ccccc3)n(Cc3ccco3)c2ncn1Cc1ccco1	i	i	i	46*	i

Screening results: PubChem BioAssay, Johns Hopkins Ion Channel Center
